Assay results as given in ChEMBL document CHEMBL1156619, “TX-2152: a conformationally rigid and electron-rich diyne analogue of FTY720 with in vivo antiangiogenic activity” (Bioorg Med Chem, 2008).

Assays:
Gallus gallus [1] = species: Gallus gallus; assay: Antiangiogenic activity in chick embryo chorioallantoic membrane assessed as number of eggs showing 3 mm avascular zone at 10 ug; type: functional, tissue-based
Method in brief: (§1)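 Fertilized chicken eggs held at 37.6 °C, humidified, for 4 days; 3 mL albumin withdrawn and air sac displaced to drop the CAM, window capped, incubation at 39.0 °C. Next day a silicon ring placed on the 2–3 mm CAM and test solution applied dropwise at room temperature. Compounds in DMSO, vehicle control 0.05% DMSO in 1% methyl cellulose/0.9% NaCl. After 1 day incubator raised to 39.5 °C and eggs incubated 1 more day. Vessels then visualized by injecting fat emulsion (1 mL) into the CAM and scored for inhibition.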

Gallus gallus [2] = species: Gallus gallus; assay: Antiangiogenic activity in chick embryo chorioallantoic membrane assessed as number of eggs showing 3 mm avascular zone at 1 ug; type: functional, tissue-based; method in brief: as §1
Gallus gallus [3] = species: Gallus gallus; assay: Antiangiogenic activity in chick embryo chorioallantoic membrane assessed as number of eggs showing 3 mm avascular zone at 2.5 ug; type: functional, tissue-based; method in brief: as §1
Gallus gallus [4] = species: Gallus gallus; assay: Antiangiogenic activity in chick embryo chorioallantoic membrane assessed as number of eggs showing 3 mm avascular zone at 5 ug; type: functional, tissue-based; method in brief: as §1
[5] = Hydrophobicity, Log P of the compound; type: physicochemical; conditions: octanol/water
Method in brief: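 Observed logP (logPow) measured by HPLC on a C18 column. Mobile phase methanol/water 3:1 (v/v) at 1.0 mL/min, UV detection at 254 nm. Test and reference compounds dissolved in mobile phase for injection.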

Gallus gallus [6] = species: Gallus gallus; assay: Antiangiogenic activity in chick embryo chorioallantoic membrane assessed as number of eggs showing 3 mm avascular zone at 100 ug; type: functional, tissue-based; method in brief: as §1

Row | SMILES | inhibition (Gallus gallus [1]) [%] | inhibition (Gallus gallus [2]) [%] | inhibition (Gallus gallus [3]) [%] | inhibition (Gallus gallus [4]) [%] | logP [5] | inhibition (Gallus gallus [6]) [%]
1 | C#CC#CC#Cc1ccc(CCC(N)(CO)CO)cc1 | 60 | 40 | 67 | 67 | – | –
2 | C#Cc1ccc(CCC(N)(CO)CO)cc1 | 42 | 17 | – | 17 | – | –
3 | C#CC#Cc1ccc(CCC(N)(CO)CO)cc1 | 90 | 35 | 71 | 79 | – | –
4 | CC(=O)NC(CCc1ccc(C#C[Si](C)(C)C)cc1)(COC(C)=O)COC(C)=O | – | – | – | – | 4.07 | –
5 | CC(=O)NC(CCc1ccc(C#CC#CC#C[Si](C)(C)C)cc1)(COC(C)=O)COC(C)=O | – | – | – | – | 5.9 | –
6 | CC(=O)NC(CCc1ccc(C#CC#C[Si](C)(C)C)cc1)(COC(C)=O)COC(C)=O | – | – | – | – | 4.97 | –
7 | CO[C@@H]1[C@H](OC(=O)NC(=O)CCl)CC[C@]2(CO2)[C@H]1[C@@]1(C)O[C@@H]1CC=C(C)C | 82 | 50 | – | 78 | – | –
8 | CCCCCCCCc1ccc(CCC(N)(CO)CO)cc1 | 77 | 40 | – | – | – | 100
